Compound activity deposited in PubChem BioAssay by Broad Institute.
Vif imaging: HIV Vif self-association inhibitors, primary screen, imaging, HEK293T, single point. hit rate 0.35% among 340,000. HEK293T cells, Vif self-association by quenched fluorescence, 24 h. inhibition, % at 7.49 µM; in the data active = inhibition above about 50%, passing the limit was not always enough
Cneo AK release: Cryptococcus neoformans cell lysis inducers, primary screen, AK release luminescence, single concentration; C. neoformans lysis, adenylate kinase release luminescence, 4 h; normalised: neutral wells 0, clomiphene wells 100; lysis activity, % at 15 µM; hit rate 0.2% among 360,000; AID 651654, 2012;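 active = mean lysis activity across replicates of at least 80%, whatever share of replicates individually reach that level; inactive = mean lysis activity below 80%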
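Schedule: static 4 h at 37 °C with compound, 1 h detection; system: C. neoformans cells; benchmarks: Clomiphene as positive control; buffer or medium: fresh YPD medium; measure: luminescence rise reflecting yeast cell lysis; measured by: luminescent adenylate kinase detection reagent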
FGF22 binding: binders of human FGF22 protein, primary screen, FGF22 synaptogenesis inhibitor project, biophysical, thermal shift, single point; Fibroblast growth factor 22 (Homo sapiens), Q9HCT0; recombinant FGF22 thermal shift, SYPRO orange fluorescence; percent of sucrose octasulfate shift, DMSO zero; activity (Tm shift, normalised), % at 9.99 µM; hit rate 1.5% among 340,000; AID 651658, 2012;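 active = mean Tm shift, scaled 0 neutral to 100 positive control, at about 1.3% or above, every replicate too, limit read from the data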
Target sequence (Q9HCT0 whole entry, looked up): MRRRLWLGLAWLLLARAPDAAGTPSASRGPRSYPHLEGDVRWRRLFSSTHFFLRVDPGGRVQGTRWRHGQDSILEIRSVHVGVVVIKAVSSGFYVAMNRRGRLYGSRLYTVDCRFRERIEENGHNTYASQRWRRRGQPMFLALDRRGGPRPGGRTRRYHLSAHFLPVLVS
PGC1a acetyl inh: inhibitors of PGC1a acetylation signal, primary screen, cell-based, U2OS, AlphaScreen, inhibitor mode; AlphaScreen anti-acetyl-lysine; with virally co-expressed GCN5 acetyltransferase; inhibition, % at 15.6 µM; hit rate 0.17% among 350,000;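 active = every replicate shows inhibition of at least 40%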
rRNA inh HTS: reduced GFP signal of wild-type E. coli, primary screen, bacterial rRNA inhibitor project, GFP/RFP fluorescence, OD600, single point. E. coli WT GFP vs humanized-ribosome RFP mutants, 24 h; stronger effect = lower value; DMSO median 0, no signal -100. GFP signal change (wild-type ribosome), % (concentration not given with the values). hit rate 1.6% among 350,000. AID 720706, 2013;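 active = significant combined selectivity score with lowered wild-type GFP, culture density cut under 30%, mutant RFP and density less affected; inactive = any of these conditions unmet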
PglD inh: C. jejuni PglD acetyltransferase inhibitors, primary screen, biochemical, DTNB colorimetric, single point; hit rate 0.098% among 360,000; UDP-N-acetylbacillosamine N-acetyltransferase PglD (Campylobacter jejuni); purified PglD enzyme, DTNB colorimetric CoA detection; inhibition, % at 12.5 µM; AID 602405, 2012; in the data active = inhibition above about 16%, passing the limit was not always enough
Large screens that a line does not name were inactive. This is a sample that favours compounds with a hit; in the whole collection about 2.9% have one here.

O=C1NC(CCc2ccccc2)C(=O)N1CCOc1ccccc1 (configuration not stated)	rRNA inh HTS -27 (no result: Cneo AK release, PglD inh)
CCc1ccc(-c2cc(C(=O)N/N=C/c3ccco3)[nH]n2)cc1	FGF22 binding 43, rRNA inh HTS -20 (no result: Cneo AK release, PGC1a acetyl inh, PglD inh)
CCOC(=O)N(C)C[C@H]1OCc2ccccc2-c2ccccc2C(=O)N([C@@H](C)CO)C[C@@H]1C	none (no result: Vif imaging)
CCOC(=O)CSc1ncnc2c(C(=O)OCC)c3n(c12)CCC3	FGF22 binding 43 (no result: Cneo AK release, PGC1a acetyl inh, PglD inh)
O=C(C[C@@H]1CC[C@H](NC(=O)c2cccnc2)[C@H](CO)O1)NCCN1CCCCC1	none (no result: Vif imaging)
O=C1c2ccc(-c3ccc4c(c3)C(=O)N(CCCO)C4=O)cc2C(=O)N1CCCO	PGC1a acetyl inh 70
C[C@H](CO)N1C[C@H](C)[C@@H](CN(C)Cc2ccccn2)Oc2ncc(C3=CCCCC3)cc2C1=O	none (no result: Vif imaging, Cneo AK release, FGF22 binding, PglD inh)
C[C@H](CO)N1C[C@H](C)[C@H](CN(C)Cc2ccc(-c3ccccc3)cc2)Oc2c(NC(=O)C3CC3)cccc2C1=O	none (no result: Vif imaging)
O=C(CC(F)(F)F)N1C[C@@H]2[C@H](c3ccccc31)[C@@H](CO)N2C(=O)C1CC1	none (no result: Vif imaging)
CCCNC(=O)N(C)C[C@@H]1Oc2ncc(C#CCc3ccccc3)cc2C(=O)N([C@H](C)CO)C[C@H]1C	none (no result: Vif imaging)
C[C@H]1CN([C@@H](C)CO)C(=O)c2cccc(NS(=O)(=O)c3cn(C)cn3)c2O[C@H]1CN(C)Cc1ccncc1	none (no result: Vif imaging)
C[C@H](CO)N1C[C@H](C)[C@H](CN(C)C(=O)NC2CCCCC2)Oc2ccc(NC(=O)CCCN(C)C)cc2C1=O	none (no result: Vif imaging, FGF22 binding)
O=C(NNC(=O)C1CC1)c1cc2cc3ccccc3nc2s1	FGF22 binding 43.3 (no result: Cneo AK release, PGC1a acetyl inh, PglD inh)
CC1=C(C(=O)OC(C)C)C(c2cn(-c3ccccc3)nc2-c2cccs2)NC(=O)N1 (configuration not stated)	FGF22 binding 44 (no result: PGC1a acetyl inh)
Clc1ccc(-c2c[nH]c3ccccc23)nn1	FGF22 binding 43
COc1ccc(CN(C)C[C@@H]2Oc3c(NC(=O)Nc4c(C)noc4C)cccc3C(=O)N([C@H](C)CO)C[C@@H]2C)cc1	none (no result: Vif imaging)
CCCC(=O)Nc1ccc2c(c1)OC[C@@H](C)N(Cc1ccc(F)cc1)C[C@@H](C)[C@@H](OC)CN(C)C2=O	none (no result: Vif imaging)
O=C(O)CSc1nnc(C2CC2)n1-c1ccccc1	none (no result: FGF22 binding, rRNA inh HTS)
CN1CCN(C(=O)C[C@H]2CC[C@@H]3[C@H](COC[C@@H](O)CN3Cc3ccc(Oc4ccccc4)cc3)O2)CC1	none (no result: Vif imaging)
C[C@H](CO)N1C[C@H](C)[C@H](CN(C)S(=O)(=O)c2cccs2)Oc2ncc(/C=C/c3ccccc3)cc2C1=O	none (no result: Vif imaging)
COc1cc(OC)c(OC)cc1/C=C1\CC(C)C/C(=C\c2cc(OC)c(OC)cc2OC)C1=O (configuration not stated)	rRNA inh HTS -22.3
O=C(CSc1nnc(-c2ccccc2F)n1C1CCCCC1)Nc1cc(C(=O)O)ccc1Cl	none
OCc1ccccc1-c1ccc2nncn2c1	none
COc1ccc2c3c([nH]c2c1)[C@@H](CO)N(C(=O)C1CCC1)CC31CCN(S(C)(=O)=O)CC1	none (no result: Vif imaging, Cneo AK release, PGC1a acetyl inh, PglD inh)
Cc1cc(Cl)ccc1NC(=S)NC(C)(C)C	rRNA inh HTS -35.4 (no result: Cneo AK release, PGC1a acetyl inh, PglD inh)
O=C(Nc1ccc(F)cc1)c1sc2cc(C(F)(F)F)cnc2c1-c1cccs1	PGC1a acetyl inh 113.8 (no result: Cneo AK release, FGF22 binding, rRNA inh HTS, PglD inh)
CCCn1c(=O)c2ccccc2n2c(SCCOc3ccc(OC)cc3)nnc12	rRNA inh HTS -18
Cc1c(/C=N\NC(=O)c2c[nH]c3ccccc23)cnn1C	FGF22 binding 44 (no result: Cneo AK release, PGC1a acetyl inh, rRNA inh HTS, PglD inh)
O=C(CC1C(=O)NCCN1C(=O)Nc1ccccc1)Nc1cc(Cl)ccc1Cl (configuration not stated)	rRNA inh HTS -25
O=C(NCc1cccnc1)C(=O)Nc1nc(C23CC4CC(CC(C4)C2)C3)cs1	rRNA inh HTS -26.6
CCOc1ccccc1-c1cc(C(=O)N/N=C/c2cccnc2)c2ccccc2n1	none (no result: PGC1a acetyl inh, rRNA inh HTS)
CCOC(=O)C1(Cc2cccc(F)c2)CCN(C(=O)C2CCCO2)CC1 (configuration not stated)	Vif imaging 51 (no result: FGF22 binding)
CNC(=S)N/N=C(\C)c1ccc(-n2ccnc2)cc1	none (no result: FGF22 binding, PGC1a acetyl inh, rRNA inh HTS)
COc1ccc2c3c(n(C)c2c1)[C@H](CO)NCC31CN(S(=O)(=O)c2ccc(C)cc2)C1	none (no result: Vif imaging, Cneo AK release, FGF22 binding, PGC1a acetyl inh, PglD inh)
